# ChEMBL document CHEMBL1145845, “Acetogenins as selective inhibitors of the human ovarian 1A9 tumor cell line” (2003)
# Calls of active or inactive are those of the source.
# Assays:
# 1A9 = experiment: Effective dose required for inhibitory activity against 1A9 human tumor cell line.; type: functional; details: read-out: ED50 (the source's name)
# Summary of the method: (§1)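 Human tumor lines were grown in RPMI-1640 with 25 mM HEPES, 0.25% sodium bicarbonate, 10% FBS and 100 µg/mL kanamycin. KB-VIN is a vincristine-resistant KB subline, and PTX10 is a 1A9 subline with mutated β-tubulin. Trypsinized cells (1500–7500/well) got compound from DMSO stock for 3 days continuous. Cells were fixed with cold 50% TCA, stained with 0.4% SRB, and read at 562 nm. ED50 is the 50% growth-reduction concentration; not active means ≤5% inhibition at the top concentration.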
# A549 = experiment: Effective dose required for inhibitory activity against A549 human tumor cell line.; type: functional; details: read-out: ED50 (the source's name); summary of the method: as §1
# CAKI-1 [1] = experiment: Effective dose required for inhibitory activity against CAK1 human tumor cell line; Not active; type: functional, cell-based; summary of the method: as §1
# HOS [2] = experiment: Effective dose required for inhibitory activity against HOS human tumor cell line; Not active; type: functional, cell-based; summary of the method: as §1
# HCT-8 = experiment: Effective dose required for inhibitory activity against HCT-8 human tumor cell line.; type: functional; details: read-out: ED50 (the source's name); summary of the method: as §1
# KB [3] = experiment: Effective dose required for inhibitory activity against KB human tumor cell line.; type: functional; details: read-out: ED50 (the source's name); summary of the method: as §1
# KB [4] = experiment: Effective dose required for inhibitory activity against KB-VIN human tumor cell line.; type: functional; details: read-out: ED50 (the source's name); summary of the method: as §1
# MCF7 [5] = experiment: Effective dose required for inhibitory activity against MCF-7 human tumor cell line.; type: functional; details: read-out: ED50 (the source's name); summary of the method: as §1
# PC-3 = experiment: Effective dose required for inhibitory activity against PC-3 human tumor cell line.; type: functional; details: read-out: ED50 (the source's name); summary of the method: as §1
# 1A9/ptx-10 [6] = experiment: Percent inhibition against PTX10 human tumor cell line at >10 ug/mL; type: functional
# SK-MEL-2 [7] = experiment: Effective dose required for inhibitory activity against SK-MEL-2 human tumor cell line; Not active; type: functional, cell-based; summary of the method: as §1
# CAKI-1 [8] = experiment: Effective dose required for inhibitory activity against CAK1 human tumor cell line; type: functional; details: read-out: ED50 (the source's name); summary of the method: as §1
# HOS [9] = experiment: Effective dose required for inhibitory activity against HOS human tumor cell line.; type: functional; details: read-out: ED50 (the source's name); summary of the method: as §1
# SK-MEL-2 [10] = experiment: Effective dose required for inhibitory activity against SK-MEL-2 human tumor cell line.; type: functional; details: read-out: ED50 (the source's name); summary of the method: as §1
# 1A9/ptx-10 [11] = experiment: Effective dose required for inhibitory activity against PTX10 human tumor cell line; type: functional; details: read-out: ED50 (the source's name); summary of the method: as §1
# MCF7 [12] = experiment: Percent inhibition against MCF-7 human tumor cell line at <5 ug/mL; type: functional
EC50 (1A9/ptx-10 [11]),SMILES,EC50 (1A9),EC50 (A549),NA (CAKI-1 [1]),NA (HOS [2]),EC50 (HCT-8),EC50 (KB [3]),EC50 (KB [4]),EC50 (MCF7 [5]),EC50 (PC-3),Inhibition (1A9/ptx-10 [6]),NA (SK-MEL-2 [7]),EC50 (CAKI-1 [8]),EC50 (HOS [9]),EC50 (SK-MEL-2 [10]),Inhibition (MCF7 [12])
,CCCCCCCCCCCC[C@H](O)[C@@H]1CC[C@@H]([C@@H](O)CCCCC(=O)CCCCCC2CC(CC(C)=O)C(=O)O2)O1 (some centres undefined) [ISOANNONACINONE],2.2 µg/mL,> 20 µg/mL,inactive,inactive,> 20 µg/mL,> 20 µg/mL,> 20 µg/mL,> 20 µg/mL,> 20 µg/mL,19%,inactive,,,,
,CCCCCCCC/C=C\CC[C@H](O)[C@@H]1CC[C@@H]([C@H](O)CCCCC(O)CCCCCC(O)CC2=C[C@H](C)OC2=O)O1 (some centres undefined),0.93 µg/mL,17 µg/mL,,,14.4 µg/mL,13 µg/mL,17.5 µg/mL,7.6 µg/mL,15.3 µg/mL,40%,,19 µg/mL,17 µg/mL,17 µg/mL,
,CCCCCC(O)C(O)CCCCCC[C@H](O)[C@@H]1CC[C@H](CCCCCCCCCC[C@H](O)CC2=C[C@H](C)OC2=O)O1 (some centres undefined) [MURICIN B],0.52 µg/mL,> 20 µg/mL,inactive,,> 20 µg/mL,> 20 µg/mL,> 20 µg/mL,15.5 µg/mL,> 20 µg/mL,26%,,,> 20 µg/mL,> 20 µg/mL,
8.7 µg/mL,CCCCCCCCCCCC[C@@H](O)[C@H]1CC[C@@H]([C@@H](O)CCCCCCC(O)CCCCC[C@@H](O)CC2=C[C@H](C)OC2=O)O1 (some centres undefined),0.08 µg/mL,14.5 µg/mL,,,15 µg/mL,10.8 µg/mL,14 µg/mL,6.6 µg/mL,14 µg/mL,,,17.3 µg/mL,15 µg/mL,15.1 µg/mL,
7.2 µg/mL,CCCCCCCCCCCCCC[C@@H](O)[C@H]1CC[C@H]([C@H](O)CCCCC(O)CCCCCC(O)CC2=C[C@H](C)OC2=O)O1 (some centres undefined),0.5 µg/mL,11.5 µg/mL,,,12.7 µg/mL,9 µg/mL,13.3 µg/mL,5.6 µg/mL,12.2 µg/mL,,,16 µg/mL,13.6 µg/mL,15 µg/mL,
,CCCCCCCC(O)C(O)CC[C@H](O)[C@@H]1CC[C@@H](CCCCCCCCCC[C@H](O)CC2=C[C@H](C)OC2=O)O1 (some centres undefined),0.68 µg/mL,> 20 µg/mL,,,> 20 µg/mL,18 µg/mL,> 20 µg/mL,15.5 µg/mL,> 20 µg/mL,27%,,> 20 µg/mL,> 20 µg/mL,> 20 µg/mL,
0.041 µg/mL,CC(=O)O[C@H]1C(=O)[C@@]2(C)[C@H]([C@H](OC(=O)c3ccccc3)[C@]3(O)C[C@H](OC(=O)[C@H](O)[C@@H](NC(=O)c4ccccc4)c4ccccc4)C(C)=C1C3(C)C)[C@]1(OC(C)=O)CO[C@@H]1C[C@@H]2O [PACLITAXEL],0.002 µg/mL,0.005 µg/mL,,,0.011 µg/mL,0.001 µg/mL,,,,,,,,,
,CCCCCCCCCCCCCC[C@@H](O)[C@H]1CC[C@H]([C@H](O)CCC(O)CCCCCCCC2=C[C@H](C)OC2=O)O1 (some centres undefined),0.81 µg/mL,20 µg/mL,,,20 µg/mL,17.3 µg/mL,> 20 µg/mL,9 µg/mL,16.8 µg/mL,43%,,> 20 µg/mL,> 20 µg/mL,> 20 µg/mL,

SMILES,EC50 (1A9/ptx-10 [11]),EC50 (1A9),EC50 (A549),NA (CAKI-1 [1]),NA (HOS [2]),EC50 (HCT-8),EC50 (KB [3]),EC50 (KB [4]),EC50 (MCF7 [5]),EC50 (PC-3),Inhibition (1A9/ptx-10 [6]),NA (SK-MEL-2 [7]),EC50 (CAKI-1 [8]),EC50 (HOS [9]),EC50 (SK-MEL-2 [10]),Inhibition (MCF7 [12])
CCCCCC(O)C(O)CCCCCC[C@@H](O)[C@H]1CC[C@H](CCCCCCCCCC[C@@H](O)CC2=C[C@H](C)OC2=O)O1 (some centres undefined) [MURICIN A],8.2 µg/mL,0.33 µg/mL,16.8 µg/mL,,,15 µg/mL,12.8 µg/mL,15 µg/mL,6 µg/mL,14.1 µg/mL,,,> 20 µg/mL,18.4 µg/mL,18 µg/mL,
CCCCCCCCCCCC[C@@H](O)[C@H]1CC[C@H]([C@H](O)CCCCC(O)CCCCCCCC2=C[C@H](C)OC2=O)O1 (some centres undefined),5 µg/mL,0.1 µg/mL,9.8 µg/mL,,,10.8 µg/mL,7.6 µg/mL,12.5 µg/mL,,8.1 µg/mL,,,13.9 µg/mL,9.8 µg/mL,14.2 µg/mL,55%
